# Screening results (PubChem BioAssay)
# Most compounds without a hit are left out; they make up all but 2.6% or so of the library.
# ASAP1 GAP inh – inhibitors of human ASAP1 ArfGAP activity. Q9ULH1. ASAP1-stimulated ARF1 GTP hydrolysis, GDP FP detection. inhibition, % at 16.5 µM. actives 0.19% (n = 360,000); in the data active = inhibition above about 25%;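 also: 0% = vehicle with enzyme and substrate and 100% = no enzyme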
# Target sequence (Q9ULH1 325-724 limits assumed): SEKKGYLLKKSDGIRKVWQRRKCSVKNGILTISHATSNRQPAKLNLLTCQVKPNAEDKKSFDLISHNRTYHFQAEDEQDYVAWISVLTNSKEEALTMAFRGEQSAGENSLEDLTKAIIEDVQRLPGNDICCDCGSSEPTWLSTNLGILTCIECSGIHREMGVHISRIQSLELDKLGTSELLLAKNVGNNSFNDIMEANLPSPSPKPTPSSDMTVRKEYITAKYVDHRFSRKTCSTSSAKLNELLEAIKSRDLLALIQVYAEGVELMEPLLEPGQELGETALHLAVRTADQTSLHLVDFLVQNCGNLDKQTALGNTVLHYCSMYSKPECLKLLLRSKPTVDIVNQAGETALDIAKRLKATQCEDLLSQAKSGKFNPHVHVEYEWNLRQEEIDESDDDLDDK
# SMARCA2 act – increases SMARCA2 function in MMTV reporter cells. MG213 cells, MMTV-luciferase reporter, dexamethasone, overnight. activation, % at 9.1 µM. actives 1% (n = 370,000); in the data active = activation above about 7.8%;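 also: 0% = vehicle wells and 100% = reference activator wells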
# ARFGAP1 inh – inhibits rat ARF GTPase activating protein 1 | Q62848 | inhibition, % at 16.5 µM | actives 0.26% (n = 360,000) | Arfgap1-stimulated ARF1 GTP hydrolysis, GDP FP detection;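 active = inhibition above a per-plate limit, mean inhibition of low control wells plus 3 SD, cut at about 25% in these data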;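 also: 0% = DMSO wells with enzyme and 100% = wells lacking Arfgap1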
# Target sequence (Q62848 1-136 limits assumed): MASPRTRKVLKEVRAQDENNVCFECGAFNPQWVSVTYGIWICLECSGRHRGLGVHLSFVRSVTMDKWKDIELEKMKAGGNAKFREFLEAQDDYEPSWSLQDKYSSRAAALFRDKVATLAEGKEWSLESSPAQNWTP
#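 Material: rat Arfgap1 GAP domain (His6, aa 1-136), purified enzyme. Also added: human ARF1(Δ1-17)-GTP substrate. Compound dosing: 16.5 µM single point, 1.26% DMSO. Timing: enzyme reaction 120 min at 25 °C after 20 min preincubation. Signal: GDP detection by fluorescence polarization. Read-out basis: percent inhibition of GAP-stimulated GDP formation, scaled between DMSO and no-Arfgap1 medians.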
# esBAF inh – blocks esBAF chromatin remodeling in mouse ES cells. Bmi1-luciferase knock-in reporter, 24 h; 100% = twice the neutral-well signal. reporter increase, % at 12.5 µM. AID 602393. actives 2% (n = 350,000); in the data active = activation above about 40%;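 also: 0% = median of the plate's neutral control wells and 100% = double that signal; a rise in the Bmi1 reporter signal indicates esBAF inhibition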
# * marks the source's active call; other numbers are inactive results; . = no result shown.
SMILES,ASAP1 GAP inh,SMARCA2 act,ARFGAP1 inh,esBAF inh
COc1cccc(NC(=O)N[C@H]2C=C[C@H](CC(=O)Nc3ccc(-c4ccccc4)cc3)O[C@H]2CO)c1,.,.,.,6
CCOc1cc(C2Nc3ccccc3C(=O)N2c2ccccc2)c(Br)cc1OCC(=O)O (stereo not drawn),14,-1,0,.
Cc1ccc(S(=O)(=O)N(C)C[C@@H]2Oc3c(NC(=O)Nc4c(C)noc4C)cccc3C(=O)N([C@@H](C)CO)C[C@H]2C)cc1,.,.,.,0
Fc1cccc(F)c1/C=N/N1CCOCC1,14,7.9*,0,.
COc1ccc(N2CCN(C(=O)c3ccc(-c4nc5ccccc5s4)o3)CC2)cc1,-18,0,-5,43*
Cc1cc(/C=C2/C(=O)N(C)C(=S)N2C)ccc1N1CCCC1,2,5,3,78*
O=C(Cc1ccncc1)Nc1ccc2c(c1)[C@@H]1C[C@H](CC(=O)NC3CCCC3)O[C@H](CO)[C@@H]1O2,.,.,.,8
C=C(C)CSc1nncn1/N=C/c1ccc(OC)cc1,15,6,4,50*
CCCNC(=O)[C@@H]1[C@@H](CO)[C@@H]2Cn3c(cccc3=O)[C@H]1N2C(=O)NCCC,.,.,.,-5
Cc1ccc(C(=O)N2CCOCC2)cc1Cl,-3,-3,6,-5
COc1cc(/C=N/Nc2nc3ccccc3o2)cc(OC)c1O,-12,0,16,14
CC(=O)Nc1ccc2c(c1)C(=O)N(c1ccc(C)cc1)C2=O,-6,1,-7,34
CC(=O)Nc1ccccc1C(=O)C(=O)Nc1cccc(C(=O)NC2CC2)c1,1,-2,-3,48*
O=c1c2c3c(sc2nc2n1CCCCC2)CCCC3,4,4,-1,50*
C[C@@H]1CCCCO[C@@H](CN(C)C(=O)Nc2cccc3ccccc23)[C@@H](C)CN([C@H](C)CO)C(=O)c2cc(NC(=O)Nc3ccc4c(c3)OCO4)ccc2O1,.,.,.,4
Nc1nc(-c2ccc(Oc3ccccc3)cc2)cs1,0,4,-5,68*
O=C(O)c1ccc(N/N=C/C(Br)=C/c2ccccc2)cc1,9,0,-1,74*
CCCN1C(=O)/C(=C/c2ccc(N3CCCC3)c(C)c2)NC1=S,11,-1,-8,4
CN1C[C@@H]2[C@H](c3ccccc31)[C@@H](CO)N2Cc1ccccc1,.,.,.,6
COc1cc(C)ccc1OCc1cc(C(=O)N2CCCCCCC2)no1,7,2,8,55*
O=C(C[C@H]1CC[C@@H]2[C@H](COC[C@H](O)CN2Cc2ccccc2F)O1)N[C@@H]1CCN(Cc2ccccc2)C1,.,.,.,-4
CC(=O)c1cccc(NC(=O)COC(=O)c2ccccc2C)c1,4,6,6,44*
COc1ccc(-c2csc(C(C)(O)c3ccccc3)n2)cc1 (stereo not drawn),-10,-1,-2,60*
C[C@@H]1CN([C@@H](C)CO)C(=O)c2cc(-c3cccnc3)cnc2O[C@H]1CN(C)C(=O)C1CCC1,.,.,.,-1
O=C(Nc1ccc2oc(-c3ccc(Cl)c(Cl)c3)nc2c1)c1ncn[nH]1,5,0,11,52*
SMILES,ASAP1 GAP inh,SMARCA2 act,ARFGAP1 inh,esBAF inh
O=C(/C(=C/c1ccc(Cl)cc1)c1nc2ccccc2[nH]1)c1cccs1,.,.,.,76*
O=c1c2c3c(sc2nc2n1CCCC2)CCCCC3,-14,-1,-6,.
COc1ccc(NC(=O)Nc2ccc3nccnc3c2)cc1,3,7.9*,11,55*
N/C(=N\OC(=O)c1ccncc1)c1cccc([N+](=O)[O-])c1,-3,1,6,54*
CCCN1[C@H](C(=O)N[C@@H](C)c2ccccc2)[C@@H](CO)[C@@H]2Cn3c(ccc(-c4ccc(F)cc4)c3=O)[C@@H]21,.,.,.,2
COc1ccccc1CNC(=O)COc1ccccc1C(=O)c1cnn(-c2ccccc2)c1,2,2,2,75*
Cc1ccc2c(c1)COc1c3ccc(C(=O)N4CCOCC4)cc3nn1-2,-7,5,-5,57*
O=C(Nc1ccc(Nc2ccccc2)cc1)c1ccccc1F,0,5,5,52*
CCc1ccc(NC(=O)Nc2ccon2)cc1,5,2,1,44*
CCCC(=O)Nc1sc2c(c1C#N)CCCC2,3,2,2,53*
O=[N+]([O-])c1cccc(-c2cnc3ccccc3n2)c1,4,4,-3,52*
Cc1c(C(=O)Nc2ccc(Nc3ccccc3)cc2)cccc1[N+](=O)[O-],8,-1,-2,-4
Cc1ccc(NC(=S)NC(=O)c2ccccc2)cc1NC(=S)NC(=O)c1ccccc1,5,3,-8,28
C[C@H](CO)N1C[C@H](C)[C@H](CN(C)C)Oc2ccc(NC(=O)C3CC3)cc2C1=O,.,.,.,0
Cc1noc(C)c1NC(=O)N(C)C[C@@H]1OCCCC[C@@H](C)Oc2ccc(NC(=O)Nc3ccccc3)cc2C(=O)N([C@H](C)CO)C[C@@H]1C,.,.,.,-3
CCCc1cc(C(=O)NC2CCCCC2)no1,-8,3,-1,43*
COc1ccc(/C=N\Nc2ccc([N+](=O)[O-])cc2)c(C(=O)O)c1OC,5,1,-1,-4
CC(=O)c1ccc(Nc2nc(C)cc(C)n2)cc1,-13,7,23,50*
COc1cccc(NC(=O)c2oc3ccccc3c2NC(C)=O)c1,.,.,.,32
O=C(Cc1ccccc1)Nc1ccc2oc(-c3ccncc3)nc2c1,-14,1,1,8
Clc1ccc(OCc2nc3ccccc3[nH]2)cc1,-9,5,2,85*
N/C(=N\OC(=O)Cc1cccs1)c1ccccc1,-1,2,0,72*
O=C(NNc1nc2cc3c(cc2s1)OCO3)c1ccccc1,11,0,8,31
O=C(/C=C/c1ccccc1)Nc1ccc(N2CCCCC2)cc1,22,1,14,62*
COc1ccc(CNC(=O)C[C@H]2C=C[C@H](NC(=O)c3ccc4c(c3)OCO4)[C@@H](CO)O2)cc1,.,.,.,3
SMILES,ASAP1 GAP inh,SMARCA2 act,ARFGAP1 inh,esBAF inh
O=C(Nc1ccc(NC(=O)c2ccccc2Br)cc1)c1ccccc1,-5,-1,-14,42*
O=S(=O)(/N=C(/Nc1nccs1)c1ccc(F)cc1)c1ccccc1,0,0,-7,-7
O=C(O)c1cccc(Nc2nc(N3CCOCC3)nc(N3CCOCC3)n2)c1,2,-1,-1,-11
O=C(/C=C/Nc1ccc(F)c(Cl)c1)c1ccco1,-13,8,-11,.
COCC(=O)Nc1ccc2c(c1)OC[C@H](C)N(CC1CCCCC1)C[C@@H](C)[C@@H](OC)CN(C)C2=O,.,.,.,6
COc1cccc(-c2ncc3ccccn23)c1,-3,5,-1,52*
COc1ccc(NC(=O)Nc2ccc3c(c2)C(=O)N([C@H](C)CO)C[C@@H](C)[C@H](CN(C)C(=O)CCCN(C)C)OCCCC[C@@H](C)O3)cc1,.,.,.,1
Cc1ccc2nc(N3C(=O)C(O)=C(C(=O)c4cc5ccccc5o4)C3c3cccs3)sc2c1 (stereo not drawn),.,.,.,45*
CN(C)c1ccc(-c2csc(C(C)(O)c3cccc(F)c3)n2)cc1 (stereo not drawn),-6,-3,9,45*
Cc1csc(NC(=O)COc2ccc3c(c2)CCC3)n1,9,2,-16,64*
